Source: ChEMBL document CHEMBL1122443, “Synthesis and antitumor evaluation of selected 5,6-disubstituted 1(2)H-indazole-4,7-diones” (1983)
Calls of active or inactive are those of the source. The rule behind the calls is not given here.

What was measured:
[1] = tested on: Mus musculus; assay: Antitumor activity in CF1 mice bearing Ehrlich ascites carcinoma measured as survivors on day 9 at 1 mg/kg; 6/6; type: functional
[2] = tested on: Mus musculus; assay: Antitumor activity in CF1 mice bearing Ehrlich ascites carcinoma measured as survivors on day 9 at 10 mg/kg; 6/6; type: functional
[3] = tested on: Mus musculus; assay: Antitumor activity in CF1 mice bearing Ehrlich ascites carcinoma measured as percentage inhibition at 10 mg/kg; IA= inactive; type: functional, organism-based; design: dose 10 mg/kg
Method in brief: (§1)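 In the Ehrlich ascites model, male CF1 mice (22–25 g) received 2 × 10⁶ cells ip on day 0 and compound ip on days 1–8, with a vehicle of 0.05% Tween 80 ± 5% EtOH. Ascites volume and ascrit were taken on day 9. % inhibition = 100 − [(vol × ascrit, treated)/(vol × ascrit, control)], with >80% taken as significant.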

[4] = tested on: Mus musculus; assay: Antitumor activity in CF1 mice bearing Ehrlich ascites carcinoma measured as percentage inhibition at 1 mg/kg; IA= inactive; type: functional, organism-based; design: dose 1 mg/kg; method in brief: as §1
[5] = tested on: Mus musculus; assay: (§2) Antitumor activity in CF1 mice bearing Ehrlich ascites carcinoma measured as percentage inhibition at 8 mg/kg; type: functional; method in brief: as §1
[6] = tested on: Mus musculus; assay: Antitumor activity in CF1 mice bearing Ehrlich ascites carcinoma measured as percent ascrit packed cell volume at 10 mg/kg; type: functional
Method in brief: (§3)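 CF1 male mice (22–25 g) were inoculated ip with 2 × 10⁶ Ehrlich cells on day 0 and treated ip on days 1–8 in 0.05% Tween 80 or 5% EtOH/0.05% Tween 80 vehicle. On day 9 the mice were sacrificed, and the ascrit (packed cell volume) of the ascites fluid was determined.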

[7] = tested on: Mus musculus; assay: Antitumor activity in CF1 mice bearing Ehrlich ascites carcinoma measured as ascites volume at 5 mg/kg; type: functional
Method in brief: (§4)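 Male CF1 mice (22–25 g) received 2 × 10⁶ Ehrlich carcinoma cells ip on day 0. Dosing was ip daily on days 1–8, with sacrifice on day 9. Ascites fluid volume per mouse and ascrit (packed cell volume) were measured for each group. Vehicle was 0.05% Tween 80, or 5% absolute EtOH in 0.05% Tween 80, used for both compound and control. 6-Mercaptopurine was the positive control.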

[8] = tested on: Mus musculus; assay: Antitumor activity in CF1 mice bearing Ehrlich ascites carcinoma measured as ascites volume at 1 mg/kg; type: functional
Method in brief: (§5)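 Ehrlich ascites cells (2 × 10⁶) were implanted ip in male CF1 mice (22–25 g) on day 0. Dosing was ip on days 1–8 in 0.05% Tween 80 or 5% EtOH/0.05% Tween 80, with vehicle controls. Mice were killed on day 9, and ascites fluid volume per mouse was measured.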

[9] = tested on: Mus musculus; assay: Antitumor activity in CF1 mice bearing Ehrlich ascites carcinoma measured as percent ascrit packed cell volume at 8 mg/kg; type: functional; method in brief: as §4
[10] = tested on: Mus musculus; assay: Antitumor activity in CF1 mice bearing Ehrlich ascites carcinoma measured as ascites volume at 10 mg/kg; type: functional; method in brief: as §5
[11] = tested on: Mus musculus; assay: Antitumor activity in CF1 mice bearing Ehrlich ascites carcinoma measured as ascites volume at 8 mg/kg; type: functional; method in brief: as §4
[12] = tested on: Mus musculus; assay: Antitumor activity in CF1 mice bearing Ehrlich ascites carcinoma measured as survivors on day 9 at 5 mg/kg; 6/6; type: functional
[13] = tested on: Mus musculus; assay: Average days survived for treated / average days survived for control at 1 (mg/kg); 10/9.2; type: functional
[14] = tested on: Mus musculus; assay: Antitumor activity in CF1 mice bearing Ehrlich ascites carcinoma measured as percent ascrit packed cell volume at 1 mg/kg; type: functional; method in brief: as §3
[15] = tested on: Mus musculus; assay: Anti tumor activity in mice bearing lymphocytic leukemia P-388 at 1 mg/kg; type: functional
Method in brief: (§6)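 Male BDF1 mice (20–23 g) were inoculated ip with 1 × 10⁶ P-388 leukemia cells on day 0. Compound was given ip once daily on days 1–14 in 0.05% Tween 80 vehicle, with a vehicle control group and 5-fluorouracil as positive control. Activity was scored as % T/C, average days survived treated/control, with >125% taken as significant.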

[16] = tested on: Mus musculus; assay: Antitumor activity in CF1 mice bearing Ehrlich ascites carcinoma measured as percentage inhibition at 5 mg/kg; type: functional
Method in brief: (§7)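 Ehrlich ascites model in male CF1 mice (22–25 g): 2 × 10⁶ cells ip on day 0, ip dosing days 1–8, kill on day 9. Percent inhibition = 100 − [(treated volume × treated ascrit)/(control volume × control ascrit)]. Greater than 80% was taken as significant. Vehicle was 0.05% Tween 80, alone or with 5% absolute EtOH. 6-Mercaptopurine was the positive control.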

[17] = tested on: Mus musculus; assay: Antitumor activity in CF1 mice bearing Ehrlich ascites carcinoma measured as percent ascrit packed cell volume at 5 mg/kg; type: functional; method in brief: as §4
[18] = tested on: Mus musculus; assay: Antitumor activity in CF1 mice bearing Ehrlich ascites carcinoma measured as survivors on day 9 at 8 mg/kg; 6/6; type: functional
Method in brief: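 Male CF1 mice (22–25 g) were given 2 × 10⁶ Ehrlich carcinoma cells ip on day 0. Compounds were dosed ip on days 1–8 in 0.05% Tween 80 or in 5% absolute EtOH in 0.05% Tween 80, with vehicle-treated controls. Mice were killed on day 9, and ascites volume and ascrit (packed cell volume) were measured per mouse.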

[19] = tested on: Mus musculus; assay: Antitumor activity in CF1 mice bearing Ehrlich ascites carcinoma measured as percentage inhibition at 5 mg/kg; IA means inactive; type: functional, organism-based; design: dose 5 mg/kg; method in brief: as §7
[20] = tested on: Mus musculus; assay: Antitumor activity in 6 CF1 mice bearing Ehrlich ascites carcinoma measured as survivors on day 9 at 8 mg/kg; 6/6; type: functional
[21] = tested on: Mus musculus; assay: Antitumor activity in 6 CF1 mice bearing Ehrlich ascites carcinoma measured as survivors on day 9 at 5 mg/kg; 5/6; type: functional
[22] = tested on: Mus musculus; assay: Antitumor activity in 6 CF1 mice bearing Ehrlich ascites carcinoma measured as survivors on day 9 at 1 mg/kg; 6/6; type: functional
[23] = tested on: Mus musculus; assay: Antitumor activity in CF1 mice bearing Ehrlich ascites carcinoma measured as percentage inhibition at 1 mg/kg; IA means inactive; type: functional, organism-based; design: dose 1 mg/kg; method in brief: as §7
[24] = tested on: Mus musculus; assay: Antitumor activity in CF1 mice bearing Ehrlich ascites carcinoma measured as percentage inhibition at 8 mg/kg; IA means inactive; type: functional, organism-based; design: dose 8 mg/kg; method in brief: as §7
[25] = tested on: Mus musculus; assay: Antitumor activity in 6 CF1 mice bearing Ehrlich ascites carcinoma measured as survivors on day 9 at 3 mg/kg; 6/6; type: functional
[26] = tested on: Mus musculus; assay: (§8) Antitumor activity in CF1 mice bearing Ehrlich ascites carcinoma measured as percent ascrit packed cell volume at 3 mg/kg; type: functional; method in brief: as §3
[27] = tested on: Mus musculus; assay: Antitumor activity in CF1 mice bearing Ehrlich ascites carcinoma measured as percentage inhibition at 3 mg/kg; type: functional; method in brief: as §7
[28] = tested on: Mus musculus; assay: as §2; type: functional; method in brief: as §7; remark: listed apart in the source
[29] = tested on: Mus musculus; assay: Antitumor activity in 6 CF1 mice bearing Ehrlich ascites carcinoma measured as survivors on day 9 at 8 mg/kg; 5/6; type: functional
[30] = tested on: Mus musculus; assay: Antitumor activity in CF1 mice bearing Ehrlich ascites carcinoma measured as ascites volume at 3 mg/kg; type: functional; method in brief: as §4
[31] = tested on: Mus musculus; assay: Average days survived for treated / average days survived for control at 1 (mg/kg); 9.4/9.2; type: functional
[32] = tested on: Mus musculus; assay: Antitumor activity in CF1 mice bearing Ehrlich ascites carcinoma measured as percentage inhibition at 1 mg/kg; type: functional; method in brief: as §1
[33] = tested on: Mus musculus; assay: Antitumor activity in CF1 mice bearing Ehrlich ascites carcinoma measured as survivors on day 9 at 10 mg/kg; 5/6; type: functional
[34] = tested on: Mus musculus; assay: Antitumor activity in CF1 mice bearing Ehrlich ascites carcinoma measured as survivors on day 9 at 5 mg/kg; 5/5; type: functional
[35] = tested on: Mus musculus; assay: Antitumor activity in CF1 mice bearing Ehrlich ascites carcinoma measured as survivors on day 9 at 1 mg/kg; 5/6; type: functional
[36] = tested on: Mus musculus; assay: Antitumor activity in CF1 mice bearing Ehrlich ascites carcinoma measured as percentage inhibition at 3 mg/kg; IA means inactive; type: functional, organism-based; design: dose 3 mg/kg; method in brief: as §7
[37] = tested on: Mus musculus; assay: Antitumor activity in 6 CF1 mice bearing Ehrlich ascites carcinoma measured as survivors on day 9 at 5 mg/kg; 6/6; type: functional
[38] = tested on: Mus musculus; assay: as §8; type: functional; method in brief: as §4; remark: listed apart in the source
[39] = tested on: Mus musculus; assay: Anti tumor activity in mice bearing lymphocytic leukemia P-388 at 30 mg/kg; type: functional; method in brief: as §6
[40] = tested on: Mus musculus; assay: Average days survived for treated / average days survived for control at 20 (mg/kg); 4.8/9.2; type: functional
[41] = tested on: Mus musculus; assay: Anti tumor activity in mice bearing lymphocytic leukemia P-388 at 20 mg/kg; type: functional
Method in brief: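 Male BDF1 mice (20–23 g) inoculated ip with 1 × 10⁶ P-388 lymphocytic leukemia cells on day 0. Test agents were given ip once daily on days 1–14, with 0.05% Tween 80 as vehicle for treated and control groups. Read-out is %T/C, the mean days survived by treated over control. Values above 125% were counted as significant. 5-Fluorouracil was the positive control.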

[42] = tested on: Mus musculus; assay: Average days survived for treated / average days survived for control at 10 (mg/kg); 6.4/9.2; type: functional
[43] = tested on: Mus musculus; assay: Average days survived for treated / average days survived for control at 30 (mg/kg); 3.0/9.2; type: functional
[44] = tested on: Mus musculus; assay: Anti tumor activity in mice bearing lymphocytic leukemia P-388 at 10 mg/kg; type: functional; method in brief: as §6
[45] = tested on: Mus musculus; assay: Average days survived for treated / average days survived for control at 5 (mg/kg); 8.8/9.2; type: functional
[46] = tested on: Mus musculus; assay: Average days survived for treated / average days survived for control at 1 (mg/kg); 9.6/9.2; type: functional
[47] = tested on: Mus musculus; assay: Anti tumor activity in mice bearing lymphocytic leukemia P-388 at 5 mg/kg; type: functional; method in brief: as §6

SMILES	inhibition [3]	packed cell volume [6]	ascites volume [7]	ascites volume [8]	packed cell volume [9]	ascites volume [10]	ascites volume [11]	packed cell volume [14]	T/C [15]	inhibition in vivo at 5 mg/kg [16]	packed cell volume [17]	Survivors [25]	ascites volume [30]	other results
COC1=C(N2CC2)C(=O)c2cnn(C)c2C1=O	inactive	30.7%	0.7 ml mouse-1	4.2 ml mouse-1	36.2%	2.2 ml mouse-1	0.32 ml mouse-1	39.8%	109%	39.4%	34.6%	–	–	Survivors [1]: 6; Survivors [2]: 6; inhibition [4]: inactive; inhibition in vivo at 8 mg/kg [5]: 64.1%; Survivors [12]: 6; Average survival (days) [13]: 10; Survivors [18]: 6
NC1=C(Cl)C(=O)c2[nH]ncc2C1=O	–	–	2.7 ml mouse-1	2.1 ml mouse-1	29.1%	–	3 ml mouse-1	37.6%	–	–	32.3%	–	–	inhibition [19]: inactive; Survivors [20]: 6; Survivors [21]: 5; Survivors [22]: 6; inhibition [23]: inactive; inhibition [24]: inactive
CC(=O)NC1=C(Cl)C(=O)c2c(cnn2C)C1=O	–	–	0.56 ml mouse-1	–	37.9%	–	0.62 ml mouse-1	–	–	90%	29%	6	1.7 ml mouse-1	Survivors [21]: 5; packed cell volume [26]: 20%; inhibition in vivo at 3 mg/kg [27]: 67.8%; inhibition in vivo at 8 mg/kg [28]: 61.7%; Survivors [29]: 5
CCCSC1=C(N2CC2)C(=O)c2cnn(C)c2C1=O	inactive	39.4%	0.88 ml mouse-1	0.26 ml mouse-1	–	1.5 ml mouse-1	–	37.2%	102%	78.5%	37.8%	–	–	Average survival (days) [31]: 9.4; inhibition in vivo at 1 mg/kg [32]: 74.1%; Survivors [33]: 5; Survivors [34]: 5; Survivors [35]: 5
CC(=O)NC1=C(Cl)C(=O)c2[nH]ncc2C1=O	–	–	0.33 ml mouse-1	3.6 ml mouse-1	30.8%	–	1.8 ml mouse-1	40%	–	83.2%	20.2%	6	3.6 ml mouse-1	inhibition [36]: inactive; Survivors [22]: 6; Survivors [37]: 6; inhibition in vivo at 8 mg/kg [28]: 46.9%; Survivors [29]: 5; inhibition [23]: inactive; packed cell volume [38]: 38.1%
Cn1ncc2c1C(=O)C(Cl)=C(N1CC1)C2=O	inactive	37.3%	2.5 ml mouse-1	2 ml mouse-1	–	3.4 ml mouse-1	–	35.2%	107%	5.8%	41.4%	–	–	Survivors [1]: 6; T/C [39]: 33%; Average survival (days) [40]: 4.8; T/C [41]: 52%; Average survival (days) [42]: 6.4; inhibition [4]: inactive; Average survival (days) [43]: 3; T/C [44]: 70%; Survivors [12]: 6; Survivors [33]: 5; Average survival (days) [45]: 8.8; Average survival (days) [46]: 9.6; T/C [47]: 96%
Cn1ncc2c1C(=O)C(Cl)=C(N)C2=O	–	–	1 ml mouse-1	–	33.9%	–	1.9 ml mouse-1	–	–	8.4%	35.4%	6	2 ml mouse-1	Survivors [20]: 6; inhibition in vivo at 3 mg/kg [27]: 25.3%; Survivors [37]: 6; inhibition [24]: inactive; packed cell volume [38]: 44%
